Here are results for four compounds from ChEMBL document CHEMBL1131041 (J Med Chem, 1998).

Molecules are shown by their SMILES.

A short description of test [1]: Relative affinity for guinea pig kappa1 and rat delta receptors.
Test [2] deals with Mu-type opioid receptor (Mus musculus) (UniProt P42866). As to the kind of experiment: Compound was tested for antagonist activity against dOpioid receptor mu 1 on electrically stimulated guinea pig ileal longitudinal muscle myenteric plexus (GPI) using PL017as standard antagonist; e denotes 'the agonist effects precluded the determination of antagonist effects'. The test is classed as functional. As to conditions: Cavia porcellus; filed as agonist; target entry is the homologue from another species. The method, boiled down:
(§1)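 Guinea pig ileum longitudinal muscle–myenteric plexus (male Hartley, 250–500 g) in oxygenated Krebs at 37 °C, 1 g tension; 0.1 Hz, 0.4-ms pulses, supramaximal voltage. Control PL-017 curve first; 1 μM compound 30 min, 30 min wash, cumulative PL-017 curve repeated. IC50 ratio = antagonized/unantagonized IC50; n ≥ 3.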

The target of test [3] is T1, Delta-type opioid receptor (Rattus norvegicus, UniProt P33533). As to the kind of experiment: Displacement of [3H]DADLE from morphine-sensitive Opioid receptor delta 1 (presence of 300 nM DELT-II) of rat brain membranes. The test is classed as cell membranes, Membrane. The method, boiled down: (§2)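 Rat brain membranes pretreated with (+)-trans-[…], labelled with 2.0 nM [3H]DADLE, plus 50 nM morphine (δcx-2) or 300 nM DELT-II (δcx-1). Incubation 4–6 h at 25 °C in 10 mM Tris-HCl pH 7.4 with 100 mM NaCl, 3 mM MnCl2, 2 μM GTP, 5 mM 2-mercaptoethanol and protease inhibitors. 8–10 concentrations, twice.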
In general terms: In a radioligand displacement assay an active substance lowers the binding of a labelled ligand.

Test [4] concerns the target T2, Kappa-type opioid receptor (Cavia porcellus, UniProt P41144). As to the kind of experiment: Displacement of [125I]OXY from Opioid receptor kappa 2b of guinea pig brain membranes (pretreated with BIT(mu) and FIT(delta) and in the presence of (-)U50,488). The method, boiled down: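 Guinea pig brain membranes depleted of μ/δ sites by BIT and FIT, labelled with 0.01 nM [125I]IOXY in presence of 5 μM (−)U50,488. Incubation 4–6 h at 4 °C in 50 mM Tris-HCl pH 7.4 with 10 mM NaCl, protease inhibitors and 1 μg/mL captopril.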

Test [5] has as its target Delta-type opioid receptor (Mus musculus) (UniProt P32300). As to the kind of experiment: Compound was tested for antagonist activity against Opioid receptor delta 1 on mouse vas deferens (MVD) smooth muscle preparation using DPDPE as antagonist ligand; e denotes the agonist effects precluded the determination of antagonist effects. The test is classed as functional. The conditions noted are these: filed as agonist. The method, boiled down:
(§3)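 Mouse vas deferens (male ICR, 25–40 g) in Mg-free oxygenated Krebs at 37 °C, 0.5 g tension; transmural 0.1 Hz, 2-ms pulses, supramaximal voltage. Control DPDPE curve first; then 1 μM compound 30 min, 30 min wash, cumulative DPDPE curve (3-min steps) repeated. IC50 ratio = shifted/control IC50; Ke = [antagonist]/(ratio − 1); n ≥ 3.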

The target in test [6] is Opioid receptors; mu & delta (Rattus norvegicus) (UniProt P33533+P33535). Description: Relative affinity for mu and delta receptors in rat brain membranes. The test is classed as cell membranes.
For test [7], the species on record is Mus musculus. As to the kind of experiment: (§4) Partial agonist activity expressed as inhibition of contraction of mouse vas deferens (MVD) smooth muscle at 1 uM conc. It counts as functional, organism-based. As to conditions: Muscle tissue. The method, boiled down:
(§5)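 Agonist action on electrically driven tissues at 37 °C: GPI (1 g tension, 0.4-ms pulses) and Mg-free MVD (0.5 g, 2-ms pulses), 0.1 Hz. Percent inhibition of contraction height read 10 min after 1 μM compound; for stronger agonists, IC50 from concentration–response curves (2–4 tissues, nonlinear least squares). Selectivity = GPI IC50/MVD IC50.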

Another test concerns the target Mu-type opioid receptor (Rattus norvegicus, UniProt P33535). As to the kind of experiment: Displacement of [3H]DAMGO from Opioid receptor mu 1 of rat brain membranes. It counts as cell membranes, Membrane. The essentials:
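Rat brain membranes labelled with [3H]DAMGO. Incubation 4 h at 25 °C in 50 mM Tris-HCl pH 7.4 with protease inhibitor cocktail. Nonspecific binding defined with 20 μM levallorphan. 8–10 test concentrations, run twice; IC50 and slope factor derived.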

The species named for test [8] is Cavia porcellus. Description: (§6) Partial agonist activity expressed as inhibition of contraction of guinea pig ileal longitudinal muscle myenteric plexus (GPI) at 1 uM conc. It counts as functional, organism-based. As to conditions: Muscle tissue. The method, boiled down:
as §5

The target in test [9] is T2, Kappa-type opioid receptor. As to the kind of experiment: Displacement of [3H]U-69593 from Opioid receptor kappa 1 of guinea pig brain membranes (pretreated with BIT and FIT to block mu and delta sites). The method, boiled down: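 Guinea pig brain membranes pretreated with BIT and FIT, labelled with [3H]U69,593. Incubation 4–6 h at 25 °C in 50 mM Tris-HCl pH 7.4 with protease inhibitors and 1 μg/mL captopril. Nonspecific binding with 1 μM U69,593. 8–10 concentrations, twice.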

In test [10] the target is T1, Delta-type opioid receptor. Description: Displacement of [3H]DADLE from morphine-insensitive Opioid receptor delta 1 (presence of 50 nM morphine) of rat brain membranes. It counts as cell membranes, Membrane. The essentials:
as §2

In test [11] the target is T1, Delta-type opioid receptor. Description: Displacement of [3H]DADLE from Opioid receptor delta 1 of rat brain membranes (DAMGO quenching mu receptor). The test is classed as cell membranes, Membrane. The method, boiled down: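 Rat brain membranes labelled with [3H]DADLE. Incubation 3–4 h at 25 °C in 10 mM Tris-HCl pH 7.4 with 100 mM choline chloride, 3 mM MnCl2, 100 nM DAMGO (μ block) and protease inhibitors. Levallorphan 20 μM for nonspecific binding. 8–10 concentrations, duplicate runs.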

For test [12], the target named is Opioid receptors; mu & delta (Homo sapiens) (UniProt P41143+P35372). As to the kind of experiment: IC50 selectivity for mu receptor of guinea pig Ileum (GPI) and delta receptor of delta opioid receptor of mouse vas deferens (MVD) smooth muscle preparation. The test is classed as tissue-based. The method, boiled down:
as §5

The species named for test [13] is Cavia porcellus. Description: Binding affinity of compound was measured on electrically stimulated guinea pig ileal longitudinal muscle myenteric plexus (GPI) preparation using PL017 as standard antagonist. It counts as functional. As to conditions: Muscle tissue. The essentials:
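Electrically stimulated guinea pig ileum longitudinal muscle–myenteric plexus (male Hartley, 250–500 g) in oxygenated Krebs at 37 °C, 1 g tension; 0.1 Hz, 0.4-ms pulses. Tissue preincubated 30 min with 1 μM compound, washed 30 min, then cumulative PL-017 curve repeated. Ke = [antagonist]/(IC50 ratio − 1); n ≥ 3.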

Test [14] is filed under the species Cavia porcellus. The test is described as §6. It counts as functional, Muscle tissue. The essentials:
as §5

Test [15] can be described thus: Selectivity for mu receptor of guinea pig Ileum (GPI) and delta receptor of delta opioid receptor of mouse vas deferens (MVD) smooth muscle preparation. The test is classed as tissue-based.
For test [16], the target named is Delta-type opioid receptor (Mus musculus) (UniProt P32300).
In test [17] the target is Mu-type opioid receptor (Mus musculus) (UniProt P42866). Description: Compound was tested for antagonist activity against Opioid receptor mu 1 on electrically stimulated guinea pig ileal longitudinal muscle myenteric plexus (GPI) using PL017 as antagonist ligand. IC50 ratio = IC50(agonist)/IC50 (control). It counts as functional. The conditions noted are these: Cavia porcellus; target entry is the homologue from another species. The method, boiled down:
as §1

The species named for test [18] is Mus musculus. The test is described as §4. The test is classed as functional, Muscle tissue. The essentials: as §5
For test [19], the target named is Delta-type opioid receptor (Mus musculus, UniProt P32300). The test is described as §4. It counts as functional, tissue-based, Muscle tissue. The method, boiled down: as §5
In test [20] the target is Delta-type opioid receptor (Mus musculus) (UniProt P32300). Description: Displacement of DPDPE from Opioid receptor delta 1 of mouse vas deferens (MVD)smooth muscle. The method, boiled down: as §3
The target is the same in test [21]. As to the kind of experiment: Displacement of DPDPE from Opioid receptor delta 1 of mouse vas deferens (MVD) smooth muscle. The method, boiled down:
as §3

The species entered for test [22] is Mus musculus. As to conditions: Muscle tissue.

The Ki is the dissociation constant of the complex between target and ligand, obtained from inhibition or displacement. The term IC50 denotes the point on the concentration scale where inhibition reaches its midpoint. Read a low IC50 as greater potency in that assay.

T1 sequence (P33533 whole entry): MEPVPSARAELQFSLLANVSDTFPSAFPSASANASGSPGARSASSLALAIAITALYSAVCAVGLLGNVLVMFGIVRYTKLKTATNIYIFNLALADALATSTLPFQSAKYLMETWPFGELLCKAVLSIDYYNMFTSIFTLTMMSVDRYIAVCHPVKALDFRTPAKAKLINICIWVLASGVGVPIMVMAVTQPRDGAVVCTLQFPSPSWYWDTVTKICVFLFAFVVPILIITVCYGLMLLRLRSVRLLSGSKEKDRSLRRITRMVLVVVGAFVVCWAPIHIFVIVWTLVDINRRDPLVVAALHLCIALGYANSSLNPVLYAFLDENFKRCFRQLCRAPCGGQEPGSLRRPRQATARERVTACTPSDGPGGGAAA
Sequence of Opioid receptors; mu & delta (Rattus norvegicus) (P33533 whole entry, looked up): as the sequence (P33533 whole entry) above
Sequence of Opioid receptors; mu & delta (Rattus norvegicus) (P33535 whole entry, looked up): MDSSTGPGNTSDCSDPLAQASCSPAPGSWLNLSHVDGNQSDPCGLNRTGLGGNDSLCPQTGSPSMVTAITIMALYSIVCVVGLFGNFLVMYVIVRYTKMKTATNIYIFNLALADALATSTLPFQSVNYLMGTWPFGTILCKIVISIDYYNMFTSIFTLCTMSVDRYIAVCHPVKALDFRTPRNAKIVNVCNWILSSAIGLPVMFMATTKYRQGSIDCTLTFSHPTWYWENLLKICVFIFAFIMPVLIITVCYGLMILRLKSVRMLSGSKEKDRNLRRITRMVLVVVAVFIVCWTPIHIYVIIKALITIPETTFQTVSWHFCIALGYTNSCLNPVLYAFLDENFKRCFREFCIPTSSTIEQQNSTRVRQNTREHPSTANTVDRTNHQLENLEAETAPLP
T2 sequence (P41144 whole entry): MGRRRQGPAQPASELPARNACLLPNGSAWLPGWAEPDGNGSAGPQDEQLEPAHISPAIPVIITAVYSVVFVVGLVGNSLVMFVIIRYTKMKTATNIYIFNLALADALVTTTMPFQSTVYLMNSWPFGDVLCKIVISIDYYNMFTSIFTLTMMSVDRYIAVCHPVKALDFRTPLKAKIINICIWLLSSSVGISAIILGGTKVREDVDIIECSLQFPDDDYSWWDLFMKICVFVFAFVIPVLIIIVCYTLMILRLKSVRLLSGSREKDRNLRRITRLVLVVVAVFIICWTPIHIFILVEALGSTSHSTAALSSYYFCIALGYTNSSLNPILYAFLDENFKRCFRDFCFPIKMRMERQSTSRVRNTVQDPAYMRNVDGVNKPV
Sequence of Mu-type opioid receptor (P33535 whole entry): as the sequence (P33535 whole entry, looked up) above
Sequence of Delta-type opioid receptor (Mus musculus) (P32300 whole entry): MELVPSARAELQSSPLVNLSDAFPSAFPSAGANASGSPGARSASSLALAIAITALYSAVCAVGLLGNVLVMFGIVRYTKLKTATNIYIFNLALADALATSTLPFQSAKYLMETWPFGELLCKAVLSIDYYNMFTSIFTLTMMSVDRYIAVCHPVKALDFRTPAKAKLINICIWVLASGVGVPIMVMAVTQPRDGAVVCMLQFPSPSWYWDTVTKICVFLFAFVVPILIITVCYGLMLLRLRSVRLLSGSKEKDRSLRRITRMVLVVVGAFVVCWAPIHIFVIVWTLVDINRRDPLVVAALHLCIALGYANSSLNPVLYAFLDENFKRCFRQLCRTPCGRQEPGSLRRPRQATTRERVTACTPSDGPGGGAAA
Sequence of Mu-type opioid receptor (Mus musculus) (P42866 whole entry): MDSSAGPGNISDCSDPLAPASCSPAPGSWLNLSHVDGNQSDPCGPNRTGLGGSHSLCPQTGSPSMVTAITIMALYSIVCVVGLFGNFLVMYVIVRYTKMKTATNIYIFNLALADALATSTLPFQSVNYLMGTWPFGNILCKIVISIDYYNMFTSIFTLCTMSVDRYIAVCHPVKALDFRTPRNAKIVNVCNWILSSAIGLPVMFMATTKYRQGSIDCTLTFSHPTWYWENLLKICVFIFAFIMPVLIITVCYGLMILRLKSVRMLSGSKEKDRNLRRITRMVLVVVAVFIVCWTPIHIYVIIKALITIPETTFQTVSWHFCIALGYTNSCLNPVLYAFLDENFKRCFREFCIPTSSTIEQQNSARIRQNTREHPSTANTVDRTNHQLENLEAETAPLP
Sequence of Opioid receptors; mu & delta (Homo sapiens) (P35372 whole entry, looked up): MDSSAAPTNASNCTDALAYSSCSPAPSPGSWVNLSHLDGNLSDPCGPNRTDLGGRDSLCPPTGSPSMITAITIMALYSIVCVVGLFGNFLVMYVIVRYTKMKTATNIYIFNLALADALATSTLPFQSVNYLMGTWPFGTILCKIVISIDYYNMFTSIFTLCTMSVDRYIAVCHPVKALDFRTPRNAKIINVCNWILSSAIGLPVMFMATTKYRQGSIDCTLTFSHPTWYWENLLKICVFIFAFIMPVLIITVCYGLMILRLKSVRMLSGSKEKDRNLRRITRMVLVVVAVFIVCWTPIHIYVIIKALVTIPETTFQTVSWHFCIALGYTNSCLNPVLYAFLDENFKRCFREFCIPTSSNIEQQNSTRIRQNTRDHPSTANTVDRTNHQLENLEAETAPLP
Sequence of Opioid receptors; mu & delta (Homo sapiens) (P41143 whole entry, looked up): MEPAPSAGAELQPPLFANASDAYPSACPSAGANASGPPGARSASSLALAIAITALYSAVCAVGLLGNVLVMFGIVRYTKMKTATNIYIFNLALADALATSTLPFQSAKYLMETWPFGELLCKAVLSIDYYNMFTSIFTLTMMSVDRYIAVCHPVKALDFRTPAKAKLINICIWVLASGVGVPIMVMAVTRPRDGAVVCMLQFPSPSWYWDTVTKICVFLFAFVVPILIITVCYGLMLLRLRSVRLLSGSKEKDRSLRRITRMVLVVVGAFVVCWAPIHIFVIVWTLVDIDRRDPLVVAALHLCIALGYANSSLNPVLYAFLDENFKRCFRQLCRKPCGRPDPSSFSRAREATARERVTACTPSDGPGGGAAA
Sequence of Delta-type opioid receptor (Mus musculus, UniProt P32300) (P32300 whole entry): as the sequence (P32300 whole entry) above

On to `Oc1ccc2c3c1OC1c4[nH]c5ccc(/C=C/c6ccccn6)cc5c4C[C@@]4(O)[C@@H](C2)N(CC2CC2)CC[C@]314` (stereo partly specified), for which the Selectivity ratio in [1] was 5; in test [6], 21; in [12] it was 12. Further, the Ratio entry in [2] and in test [5] was “Agonist” each time. For the same compound, the Ki came out at 17.4 nM in test [3]; 21.4 nM in test [4]; 76 nM at Mu-type opioid receptor; 20.1 nM in test [9]; 4 nM in test [10]; 3.7 nM in test [11]. The IC50 in the test listed under Mus musculus [7] came to 220 nM; in the test filed under Cavia porcellus [8] it was 2600 nM.
As to `Oc1ccc2c3c1OC1c4[nH]c5c(-c6ccccc6)cccc5c4C[C@@]4(O)[C@@H](C2)N(CC2CC2)CC[C@]314` (stereo partly specified), the Ke in the test filed under Cavia porcellus [13] is 310 nM; in test [16] it was 1.8 nM. Further, the figures for the Selectivity ratio in test [1], in [15] and in test [6] were 149, 172 and 59, respectively. The Max response worked out at 37% in the test filed under Cavia porcellus [14] and 35% in the test filed under Mus musculus [18]. Also, the Ki in test [3] was found to be 51.4 nM; in test [4] it was 89.9 nM; at Mu-type opioid receptor, 124 nM; in test [9] it was 312 nM; in test [10] it was 0.46 nM; in test [11], 2.1 nM. In addition, the Ratio in test [17] was 4.2.
For `Oc1ccc2c3c1OC1c4[nH]c5cc(Oc6ccccc6)ccc5c4C[C@@]4(O)[C@@H](C2)N(CC2CC2)CC[C@]314` (stereo partly specified), the Selectivity ratio in test [1] was 37; in test [6], 37; in test [12] it was 0.8. Also, the Ki in test [3] was determined as 89.4 nM; in test [4], 175 nM; at Mu-type opioid receptor, 235 nM; in test [9] it was 236 nM; in test [10], 4.9 nM; in test [11], 6.4 nM. Also, the figures for the IC50 (in test [19]; in the test listed under Cavia porcellus [8]) were 3000 nM and 2300 nM, respectively. The compound further came in with a Ke in test [20] of 4.6 nM.
Regarding `Oc1ccc2c3c1OC1c4[nH]c5cc(OCc6ccccc6)ccc5c4C[C@@]4(O)[C@@H](C2)N(CC2CC2)CC[C@]314` (stereo partly specified), the Selectivity ratio in [1] came out at 70; in [6], 101. Besides, the values for the Max response in the test listed under Cavia porcellus [14] and in the test filed under Mus musculus [18] were 0% and 25%, respectively. Moreover, the Ki in test [3] stood at 201 nM; in test [4] it was 461 nM; on Mu-type opioid receptor it was 676 nM; in test [9], 470 nM; in [10], 6.3 nM; in [11], 6.7 nM. In addition, the Ratio in test [21] came out at 260. The Ke in the test filed under Mus musculus [22] came out at 3.9 nM.
